Screening data as filed in PubChem BioAssay.
This is a sample that favours compounds with a hit; in the whole collection about 5.4% have one here.
CSC inhib: blocks cancer stem cells. cancer stem cell-like cells viability, luminescence. inhibition, % at 7.5 µM. 300,000 compounds, 1.1% hits; in the data active means inhibition above about 75%; inconclusive means no clear call, values can overlap the other calls; tested in HMLE shEcad cells
T cruzi repl: blocks replication of Trypanosoma cruzi | 300,000 compounds, 1.4% hits | T. cruzi beta-gal in NIH3T3, luminescence, 90 h | inhibition, % (no concentration beside the values);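 active means mean inhibition across valid replicates above about 55%, limit read from the data; inconclusive means mean below that limit but half or more replicates reach it; inactive means mean below it, under half of replicates reach it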;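 further: signal also drops with host cell toxicity which is not excluded here; 0% = plate median of DMSO wells and 100% = zero luminescence signal; higher percent means less beta-gal luminescence so fewer parasites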
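Assay system: NIH/3T3 host cells with β-galactosidase reporter T. cruzi; input: 5,000 host fibroblasts per well; compound: single 50 nL compound addition per well in DMSO; timing: ≥90 h infection period, 3 h prior cell attachment; measured by: GalScreen β-gal luminescence, detergent lysis, 60 min; evaluation: percent inhibition of parasite-derived β-gal signal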
aSyn 5UTR inh: 5' untranslated region of α-synuclein, MLPCN primary screen; alpha-synuclein 5'UTR reporter, inhibitor activity; inhibition, % (tested at 7.5 µM); 300,000 compounds, 0.82% hits; in the data active means inhibition above about 60%; inconclusive means no clear call, values can overlap the other calls;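 further: H4 neuroglioblastoma cells stably carrying SNCA 5'UTR luciferase fusion; 0% = DMSO wells and 100% = positive control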
SKKanGAS inh: inhibitors of SKKanGAS S. pyogenes growth in kanamycin (SK-promoter or general growth effect). BacTiter-Glo, 6 h. inhibition, % at 7.5 µM. 300,000 compounds, 1.3% hits. AID 1662;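 active means mean replicate score, as percent of positive control median, at least 50; inconclusive means mean below 50 but one replicate at or above 50; inactive means mean and every replicate below 50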;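 further: strain carries kanamycin resistance gene driven by streptokinase promoter and grows in 40 µg/ml kanamycin; loss of luminescence reflects streptokinase promoter inhibition or plain growth inhibition; 0% = median of DMSO wells and 100% = positive control at its reference dose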
Mdm2 MdmX PPI: inhibitors of human Mdm2/MdmX interaction. 330,000 compounds, 3% hits. O15151+Q00987. AID 485346. inhibition, % at 8 µM. SaOS-2 split-luciferase Mdm2/MdmX complementation, luminescence;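 active means inhibition of at least 50% at 8 µM in the primary screen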
* marks the source's active call; other numbers are inactive results; ? = inconclusive; · = no result shown.

SMILES	CSC inhib	T cruzi repl	aSyn 5UTR inh	SKKanGAS inh	Mdm2 MdmX PPI
CCOc1ccccc1CN1CCN(Cc2cccc3c2OCO3)CC1CCO (centres undefined)	-6	42	18	10	14
SC(COCc1ccccc1)CN1CCN(Cc2ccc3c(c2)OCO3)CC1 (centres undefined)	34	55*	-12	-2	4
CC1=C(C(=O)OCCCBr)C(c2ccc3c(c2)OCO3)NC(=O)N1 (centres undefined)	-11	1	9	-4	14
Fc1ccccc1CN1CCCCCCC1	0	-1	-17	-6	15
O=C(CCSc1ccc(Cl)cc1)N1CCN(c2ccc(O)cc2)CC1	106*	63*	-4	1	-25
O=C1CCN(Cc2ccc(O)cc2)CCN1CCO	10	-2	-7	-7	2
CCN(CC(=O)Nc1ccc(OC)cc1)C(=O)c1ccc2c(=O)n3c(nc2c1)CCC3	-3	·	·	·	21
Cc1cccc2cc(CN(CCCN(C)C)C(=S)NCCc3ccccc3)c(=O)[nH]c12	1	62*	-15	-1	28
CCc1ccc(NC(=O)c2cnn3ccccc23)cc1	19	-17	78*	-4	-11
OC(CNCc1ccccn1)c1ccccc1 (centres undefined)	-11	-14	2	0	16
O=C(NNC1=C(C(=O)C(F)(F)F)CCC1)c1cccc(O)c1	-8	2	-153	22	46
CCCSc1nsc(NC(=O)C(c2ccccc2)c2ccccc2)n1	122*	26	25	100*	40
O=[N+]([O-])c1cccc(/C=N/NC2=NCCCCC2)c1	22	-3	-29	-4	-8
N#C/C(=C(/O)c1ccc2c(c1)OCO2)c1nc2cc(C(F)(F)F)ccc2s1	79*	-16	-29	52*	22
O=C(/C=C/c1ccccc1)c1ccc2c(c1)OCO2	9	12	-206	-2	-1
CC(/C=C/c1ccco1)=N/NC(=O)OC(C)(C)C	-7	-18	-129	-6	9
CCCCC[n+]1ccn(C2=C([O-])c3ccccc3C(=O)/C2=N\S(=O)(=O)c2ccc(Br)cc2)c1	29	0	42	97*	45
O=C(c1cccc(Br)c1)c1coc2ccc(O)cc12	91*	·	·	·	-127
CO[C@@]1(NC(=O)C2SC(=C(C(N)=O)C(=O)O)S2)C(=O)N2C(C(=O)O)=C(CSc3nnnn3C)CS[C@@H]21 (some centres undefined)	-6	·	·	·	2
Cc1ccc(CN2CCN(Cc3cccc4c3OCO4)CC2CCO)cc1 (centres undefined)	21	90*	-7	-11	6
COc1ccc(/C=C2/C(=O)N(c3nc4ccccc4s3)N=C2CSc2ccc(Cl)cc2)cc1	92*	4	-42	68*	14
COc1ccc(NC(=O)c2c[nH]n3c(=O)cc(C4CCN(C(=O)OC(C)(C)C)CC4)nc23)cc1Cl	36	7	-16	52*	19
CN1CCC(N(C)CC(=O)Nc2cccc(Oc3ccccc3)c2)CC1	53	62*	9	1	3
O=C(Cn1nnc(-c2ccccc2)n1)N/N=C/c1cccc([N+](=O)[O-])c1O	-1	-13	4	90*	7
CCCCCC(=O)Nc1ccc(-c2csc(N)n2)cc1	10	21	-11	7	-6
SMILES	CSC inhib	T cruzi repl	aSyn 5UTR inh	SKKanGAS inh	Mdm2 MdmX PPI
CCCCn1c(N)c(N(CC(C)C)C(=O)C2CCN(S(=O)(=O)c3ccccc3)CC2)c(=O)[nH]c1=O	-4	-4	2	-5	12
Brc1cc2c(cc1C1Nc3ccccc3C3C=CCC31)OCO2 (centres undefined)	-11	-11	-13	64*	26
CC(C)(C)CN1CCNC[C@H]1Cc1ccc(O)cc1	15	-21	-15	0	-3
COc1cc(C(=O)NC(=S)NNC(=O)c2cnccn2)cc(OC)c1OC	36	-18	79*	15	49
O=C(CNc1ccccc1)N/N=C/c1cc([N+](=O)[O-])ccc1N1CCCC1	12	5	1	17	27
CCOC(=O)c1c(-c2ccc(-c3ccccc3)cc2)csc1NC(=O)CCN1CCOCC1	105*	13	7	-15	·
Cc1ccc(-n2nc3ccc(N)cc3n2)c(C)c1	19	16	66*	7	-21
O=C(OCc1nnc(-c2ccc(Cl)cc2)o1)c1ccc(O)cc1	-13	8	-9	-5	4
Cc1csc(N(C)C(=O)CSc2nnc(COc3cccc4ccccc34)o2)n1	26	14	14	2	15
COc1cccc(CN2CCN(Cc3cccc4c3OCO4)CC2CCO)c1 (centres undefined)	6	33	-10	-5	8
O=c1cc(O)c2c(=O)n(-c3ccccc3)c3ccccc3c2o1	-9	-3	-6	102*	-6
CC(C)CCNC(=O)Cc1ccc(Nc2nc(=S)[nH]c3ccccc23)cc1	-9	7	-33	-9	9
O=C(COC(=O)C1CC1)NCc1ccccc1Cl	-7	-4	3	3	10
OCCC1CN(Cc2cc3c(cc2Cl)OCO3)CCN1Cc1ccccc1 (centres undefined)	18	59*	-4	-4	8
O=C(Cn1nc(CNc2ccc(Cl)cc2)[n+]2c1CCCCC2)c1ccc(Br)cc1	-1	32	5	84*	8
Cc1cc(C)c(S(=O)(=O)c2ccccc2Cl)c(Cl)n1	16	55*	12	-17	-11
COc1ccc(C(CNC(=O)c2ccc(NS(=O)(=O)c3ccc4c(c3)OCCO4)cc2)N(C)C)cc1 (centres undefined)	0	-12	-8	-11	15
CN(C)CCCN=Cc1c(O)n(Cc2ccc3c(c2)OCO3)c(=O)c2ccccc12	-3	75*	-25	3	25
CC1CCN(C(=O)N2c3ccccc3Sc3ccccc32)CC1	0	5	24	54*	14
COc1ccc(NC(=O)COc2ccccc2C)cc1S(=O)(=O)N1CCCCC1	1	11	12	-2	30
CC(=O)c1ccc(S(=O)(=O)Nc2cccc(-c3ccc(N4CCOCC4)nn3)c2)cc1	11	-4	-37	7	-15
COc1ccc(/C(N)=N/OC(=O)CCC2CCCC2)cc1OC	6	-4	-20	2	-7
CCCCN(C(=O)CSc1nnc(-c2ccco2)o1)c1c(N)n(Cc2ccccc2)c(=O)[nH]c1=O	-1	-12	1	-10	-10
CN(C)c1ccc(C2SCCN2C(=O)c2ccc([N+](=O)[O-])cc2)cc1 (centres undefined)	-13	58*	-2	7	1
O=C1/C(=C/c2c[nH]c3ccccc23)CCC/C1=C\c1c[nH]c2ccccc12	-19	44	-14	59*	21
O=C(Nc1ncccc1Cl)C1COc2ccccc2O1 (centres undefined)	-19	-3	-107	3	1
CCN(CC)CCN1C(=O)C(O)=C(C(=O)c2cc3cccc(OC)c3o2)C1c1cccs1 (centres undefined)	-2	-19	-18	-7	22
CC(C)Oc1ccc(CN2CCCC(CO)(Cc3ccccc3)C2)cc1CO (centres undefined)	2	17	5	1	13
Cc1nnc(NC(=O)c2cc(-c3ccco3)nc3ccccc23)s1	1	10	9	5	31
Cc1ccc(-c2nc(NCc3ccco3)c3ccccc3n2)cc1	96*	40	-46	5	-4
